According to ChEMBL document CHEMBL1128288, “7-Azetidinylquinolones as antibacterial agents. 3. Synthesis, properties and structure-activity relationships of the stereoisomers containing a 7-(3-amino-2-methyl-1-azetidinyl) moiety” (J Med Chem, 1995):
In brackets after ≈: the same amount, converted by molar mass.

Experiments:
[1] = tested on: Staphylococcus epidermidis; test: In vitro antibacterial activity measured as minimum inhibitory concentration was evaluated on Staphylococcus epidermidis ATCC 155-1 (Se).; format: functional
Method in brief: (§1)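 Serial 2-fold agar dilution in Mueller Hinton medium, run side by side with reference quinolones. Inoculum 10^5 cfu/mL; compound range 0.007–16 µg/mL.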

[2] = tested on: Klebsiella pneumoniae; test: In vitro antibacterial activity measured as minimum inhibitory concentration was evaluated on klebsiella pneumoniae ATCC 10031 (Kp).; format: functional
Method in brief: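 Serial 2-fold agar dilution in Mueller Hinton medium, run side by side with reference quinolones.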

[3] = tested on: Bacillus cereus; test: In vitro antibacterial activity measured as minimum inhibitory concentration was evaluated on Bacillus cereus ATCC 11778 (Bc).; format: functional; method in brief: as §1
[4] = tested on: Morganella morganii; test: In vitro antibacterial activity measured as minimum inhibitory concentration was evaluated on morganella morganii ATCC 8019 (Mm).; format: functional; method in brief: as §1
[5] = tested on: Enterococcus faecalis; test: In vitro antibacterial activity measured as minimum inhibitory concentration was evaluated on Streptococcus faecalis ATCC 10541 (Sf).; format: functional; method in brief: as §1
[6] = tested on: Bacillus subtilis; test: In vitro antibacterial activity measured as minimum inhibitory concentration was evaluated on Bacillus subtilis ATCC 6633(Bs).; format: functional; method in brief: as §1
[7] = Solubility at pH 7.4 buffer.; format: physicochemical
Method in brief: (§2)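 Excess solid was shaken 24 h at 25 °C in water or in 0.05 M phosphate buffer pH 7.4, then filtered (0.22 µm) with the first portion discarded. The filtrate was diluted with 0.1 N HCl or NaOH and measured spectrophotometrically at the compound's absorbance maximum.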

[8] = Solubility in water was determined at 25 degrees Centigrade; format: physicochemical; method in brief: as §2
[9] = tested on: Proteus vulgaris; test: In vitro antibacterial activity measured as minimum inhibitory concentration was evaluated on proteus vulgaris ATCC 8427 (Pv).; format: functional; method in brief: as §1
[10] = tested on: Escherichia coli; test: In vitro antibacterial activity measured as minimum inhibitory concentration, was evaluated on Escherichia coli ATCC 23559(Ec).; format: functional; method in brief: as §1
[11] = tested on: Pseudomonas aeruginosa; test: In vitro antibacterial activity measured as minimum inhibitory concentration was evaluated on Pseudomonas aeruginosa ATCC 10145 (Pa).; format: functional; method in brief: as §1
[12] = tested on: Enterobacter cloacae; test: In vitro antibacterial activity measured as minimum inhibitory concentration, was evaluated on Enterobacter cloacae ATCC 23355 (Ecl).; format: functional
[13] = tested on: Staphylococcus aureus; test: In vitro antibacterial activity measured as minimum inhibitory concentration was evaluated on Staphylococcus aureus ATCC 25178 (Sa).; format: functional; method in brief: as §1
[14] = tested on: Escherichia coli; test: In vivo efficacy as ED50 against Escherichia coli HM-42 by oral administration in mice.; format: functional
Method in brief: (§3)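 Mice, 4 groups of 10, infected intraperitoneally with slightly more than the LD100 of the organism. A single oral dose was given immediately after infection, with four doses (one per group) chosen from in vitro activity. Survival was scored after one week. ED50 (total dose, mg/kg, protecting 50%) was interpolated among group survival rates.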

[15] = tested on: Staphylococcus aureus; test: In vivo efficacy as ED50 against Staphylococcus aureus HS-93 by oral administration in mice.; format: functional; settings: Staphylococcus aureus, po; read-out: ED50; method in brief: as §3
[16] = tested on: Pseudomonas aeruginosa; test: In vivo efficacy as ED50 against Pseudomonas aeruginosa HS-116 by oral administration in mice.; format: functional; method in brief: as §3
[17] = mouse, in vivo, po, 50 mg/kg
[18] = Staphylococcus epidermidis, ATCC 155-1, read-out: MIC
[19] = Klebsiella pneumoniae, ATCC 10031, read-out: MIC
[20] = Bacillus cereus, ATCC 11778, read-out: MIC
[21] = Morganella morganii, ATCC 8019, read-out: MIC
[22] = Enterococcus faecalis, ATCC 10541, read-out: MIC
[23] = Bacillus subtilis, ATCC 6633, read-out: MIC
[24] = Proteus vulgaris, ATCC 8427, read-out: MIC
[25] = Escherichia coli, ATCC 23559, read-out: MIC
[26] = Pseudomonas aeruginosa, ATCC 10145, read-out: MIC
[27] = Enterobacter cloacae, ATCC 23355, read-out: MIC
[28] = Staphylococcus aureus, ATCC 25178, read-out: MIC
[29] = Escherichia coli, po, read-out: ED50
[30] = Pseudomonas aeruginosa, po, read-out: ED50

`C[C@H](N)C(=O)N[C@@H]1CN(c2cc3c(cc2F)c(=O)c(C(=O)O)cn3-c2ccc(F)cc2F)[C@H]1C` gave an MIC [1, 18] of 16 µg/mL (≈ 33.7 µM), an MIC [2, 19] of 2 µg/mL (≈ 4.22 µM) and an MIC [3, 20] of 1 µg/mL (≈ 2.11 µM). For the same compound, the MIC [4, 21] was 4 µg/mL (≈ 8.43 µM), the MIC [5, 22] was 8 µg/mL (≈ 16.9 µM) and the MIC [6, 23] was 0.5 µg/mL (≈ 1.05 µM). For the same compound, the solubility [7] was > 500 µg/mL, the solubility [8] was > 500 µg/mL and the MIC [9, 24] was 16 µg/mL (≈ 33.7 µM). It also gave an MIC [10, 25] of 1 µg/mL (≈ 2.11 µM), an MIC [11, 26] of 8 µg/mL (≈ 16.9 µM) and an MIC [12, 27] of 2 µg/mL (≈ 4.22 µM). For the same compound, the MIC [13, 28] was 1 µg/mL (≈ 2.11 µM).
`C[C@@H]1[C@@H](N)CN1c1nc2c(cc1F)c(=O)c(C(=O)O)cn2-c1ccc(F)cc1F` gave an ED50 [14, 29] of 10.3 mg/kg, an MIC [1, 18] of 0.5 µg/mL (≈ 1.24 µM) and an MIC [2, 19] of 0.25 µg/mL (≈ 0.618 µM). The MIC [3, 20] was 0.5 µg/mL (≈ 1.24 µM), the ED50 [15] was 8.6 mg/kg and the MIC [4, 21] was 1 µg/mL (≈ 2.47 µM). For the same compound, the MIC [5, 22] was 4 µg/mL (≈ 9.89 µM), the MIC [6, 23] was 0.25 µg/mL (≈ 0.618 µM) and the ED50 [16, 30] was 400 mg/kg. For the same compound, the MIC [9, 24] was 2 µg/mL (≈ 4.95 µM), the MIC [10, 25] was 0.5 µg/mL (≈ 1.24 µM) and the MIC [11, 26] was 8 µg/mL (≈ 19.8 µM). It also gave an AUC [17] of 28300 ng·h/mL, an MIC [12, 27] of 1 µg/mL (≈ 2.47 µM) and an MIC [13, 28] of 0.5 µg/mL (≈ 1.24 µM).
Work on `CC(C)C[C@H](N)C(=O)N[C@@H]1CN(c2nc3c(cc2F)c(=O)c(C(=O)O)cn3C2CC2)[C@H]1C` yielded an ED50 [14, 29] of 2 mg/kg, an MIC [1, 18] of 0.25 µg/mL (≈ 0.561 µM) and an MIC [2, 19] of 0.06 µg/mL (≈ 0.135 µM). The MIC [3, 20] was 0.12 µg/mL (≈ 0.269 µM), the ED50 [15] was 9.4 mg/kg and the MIC [4, 21] was 0.25 µg/mL (≈ 0.561 µM). For the same compound, the MIC [5, 22] was 2 µg/mL (≈ 4.49 µM), the MIC [6, 23] was 0.12 µg/mL (≈ 0.269 µM) and the solubility [7] was > 500 µg/mL. For the same compound, the solubility [8] was > 500 µg/mL, the ED50 [16, 30] was 63 mg/kg and the MIC [9, 24] was 0.25 µg/mL (≈ 0.561 µM). For the same compound, the MIC [10, 25] was 0.06 µg/mL (≈ 0.135 µM), the MIC [11, 26] was 8 µg/mL (≈ 18 µM) and the AUC [17] was 24900 ng·h/mL. It also gave an MIC [12, 27] of 0.12 µg/mL (≈ 0.269 µM) and an MIC [13, 28] of 0.25 µg/mL (≈ 0.561 µM).
With `C[C@H]1[C@H](N)CN1c1nc2c(cc1F)c(=O)c(C(=O)O)cn2C1CC1` (single isomer, unassigned) the ED50 [14, 29] was 1 mg/kg, the MIC [1, 18] was 0.06 µg/mL (≈ 0.181 µM) and the MIC [2, 19] was 0.015 µg/mL (≈ 0.0451 µM). It also gave an MIC [3, 20] of 0.015 µg/mL (≈ 0.0451 µM), an ED50 [15] of 4.6 mg/kg and an MIC [4, 21] of 0.015 µg/mL (≈ 0.0451 µM). For the same compound, the MIC [5, 22] was 0.12 µg/mL (≈ 0.361 µM), the MIC [6, 23] was 0.015 µg/mL (≈ 0.0451 µM) and the solubility [7] was 16.5 µg/mL (≈ 49.6 µM). The solubility [8] was 23 µg/mL (≈ 69.2 µM), the ED50 [16, 30] was 34 mg/kg and the MIC [10, 25] was 0.015 µg/mL (≈ 0.0451 µM). It also gave an MIC [11, 26] of 0.12 µg/mL (≈ 0.361 µM), an AUC [17] of 19200 ng·h/mL and an MIC [12, 27] of 0.015 µg/mL (≈ 0.0451 µM). It also gave an MIC [13, 28] of 0.06 µg/mL (≈ 0.181 µM).
In the case of `CC1C(N)CN1c1c(F)cc2c(=O)c(C(=O)O)cn3c2c1OC[C@@H]3C` (single isomer, unassigned), the ED50 [14, 29] was 5.9 mg/kg, the MIC [1, 18] was 0.015 µg/mL (≈ 0.0432 µM) and the MIC [2, 19] was 0.015 µg/mL (≈ 0.0432 µM). It also gave an MIC [3, 20] of 0.06 µg/mL (≈ 0.173 µM), an ED50 [15] of 6.9 mg/kg and an MIC [4, 21] of 0.015 µg/mL (≈ 0.0432 µM). The MIC [5, 22] was 0.12 µg/mL (≈ 0.345 µM), the MIC [6, 23] was 0.015 µg/mL (≈ 0.0432 µM) and the ED50 [16, 30] was 26 mg/kg. It also gave an MIC [9, 24] of 0.06 µg/mL (≈ 0.173 µM), an MIC [10, 25] of 0.015 µg/mL (≈ 0.0432 µM) and an MIC [11, 26] of 0.25 µg/mL (≈ 0.72 µM). The AUC [17] was 2300 ng·h/mL, the MIC [12, 27] was 0.015 µg/mL (≈ 0.0432 µM) and the MIC [13, 28] was 0.015 µg/mL (≈ 0.0432 µM).
With `C[C@H]1[C@H](N)CN1c1cc2c(cc1F)c(=O)c(C(=O)O)cn2-c1ccc(F)cc1F` (single isomer, unassigned) [CETEFLOXACIN] the ED50 [14, 29] was 4 mg/kg, the MIC [2, 19] was 0.06 µg/mL (≈ 0.149 µM) and the ED50 [15] was 7 mg/kg. It also gave an MIC [6, 23] of 0.06 µg/mL (≈ 0.149 µM), a solubility [7] of 5.9 µg/mL (≈ 14.6 µM) and a solubility [8] of 8 µg/mL (≈ 19.8 µM). It also gave an ED50 [16, 30] of 64 mg/kg, an MIC [10, 25] of 0.06 µg/mL (≈ 0.149 µM) and an MIC [11, 26] of 1 µg/mL (≈ 2.48 µM). It also gave an AUC [17] of 28400 ng·h/mL.
Compound `C[C@@H]1[C@@H](N)CN1c1c(F)cc2c(=O)c(C(=O)O)cn(C3CC3)c2c1F` (stereo in doubt; 22b) has an ED50 [14] of 10.2 mg/kg, an MIC [1] of 0.25 µg/mL (≈ 0.716 µM) and an MIC [2] of 0.12 µg/mL (≈ 0.344 µM). For the same compound, the MIC [3] was 0.5 µg/mL (≈ 1.43 µM), the ED50 [15] was 12.2 mg/kg and the MIC [4] was 0.25 µg/mL (≈ 0.716 µM). It also gave an MIC [5] of 2 µg/mL (≈ 5.73 µM), an MIC [6] of 0.12 µg/mL (≈ 0.344 µM) and an ED50 [16] of 65 mg/kg. For the same compound, the MIC [9] was 0.5 µg/mL (≈ 1.43 µM), the MIC [10] was 0.25 µg/mL (≈ 0.716 µM) and the MIC [11] was 4 µg/mL (≈ 11.5 µM). For the same compound, the AUC [17] was 13600 ng·h/mL, the MIC [12] was 0.25 µg/mL (≈ 0.716 µM) and the MIC [13] was 0.25 µg/mL (≈ 0.716 µM).
